# Laboratory results reported in ChEMBL document CHEMBL4011621, “A Novel Series of Highly Potent Small Molecule Inhibitors of Rhinovirus Replication” (J Med Chem, 2017).
# How the values were obtained:
# rhinovirus B14 = assay: Antiviral activity against Human rhinovirus B14 infected in human H1HeLa cells assessed as protection against virus induced cytopathic effect after 3 days by MTT assay; format: functional, cell-based; settings: Rhinovirus B, H1-HeLa, 72 h
# rhinovirus A21 = assay: Antiviral activity against Human rhinovirus A21 infected in human H1HeLa cells assessed as protection against virus induced cytopathic effect after 3 days by MTT assay; format: functional, cell-based; settings: Rhinovirus A, H1-HeLa, 72 h
# Summary of the method: (§1)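 CPE-reduction assay in H1HeLa cells plated 2 d before. Equal volumes of virus and compound were added and held at 33 °C for 3 d under CO2. Supernatant was removed, then MTT was added for 1 h at 37 °C. Formazan was dissolved and read at 540 nm against a 690 nm reference. Survival was scaled between uninfected untreated wells (100%) and virus-only wells (0%); mean ± SD, three experiments.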
# [1] = Cytotoxicity against human H1HeLa cells assessed as decrease in cell viability after 3 days by MTT assay; format: cell-based, H1-HeLa
# [2] = Antiviral activity against Human rhinovirus A71 infected in human H1HeLa cells assessed as protection against virus induced cytopathic effect after 3 days by MTT assay; format: functional, cell-based; settings: Rhinovirus A, H1-HeLa, 72 h; summary of the method: as §1
# [3] = Selectivity index, ratio of CC50 for human H1HeLa cells to EC50 for Human rhinovirus B14 infected in human H1HeLa cells; format: toxicity, cell-based; settings: read-out: Ratio CC50/EC50
# Summary of the method: (§2)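 H1HeLa cells plated 2 d ahead; virus plus compound (equal volumes) incubated 33 °C, 3 d, CO2. MTT 1 h at 37 °C, A540/A690. Survival scaled between uninfected untreated (100%) and virus-only (0%) wells to give EC50. CC50 = 50% cell death by MTT in H1HeLa. SI = CC50/EC50; at least three independent experiments.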
# [4] = Selectivity index, ratio of CC50 for human H1HeLa cells to EC50 for Human rhinovirus A21 infected in human H1HeLa cells; format: toxicity, cell-based; settings: read-out: Ratio CC50/EC50; summary of the method: as §2
# [5] = Selectivity index, ratio of CC50 for human H1HeLa cells to EC50 for Human rhinovirus A71 infected in human H1HeLa cells; format: toxicity, cell-based; settings: read-out: Ratio CC50/EC50; summary of the method: as §2
# Poliovirus 3 = assay: Antiviral activity against Human poliovirus 3 infected in human HeLa cells assessed as protection against virus induced cytopathic effect after 2 days by MTT assay; format: functional, cell-based; settings: Enterovirus C, 48 h
# Summary of the method: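 HeLa cells; MTT-based CPE reduction. Virus and compound added in equal volumes, incubated 37 °C for 2 d in CO2. Supernatant removed, MTT 1 h at 37 °C, formazan dissolved, absorbance 540 nm (690 nm reference). Uninfected untreated wells = 100% survival, virus-only = 0%. EC50 = 50% inhibition; means ± SD, three experiments.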
# [6] = Cytotoxicity aganist human HeLa cells assessed as decrease in cell viability after 2 days by MTT assay; format: cell-based
# [7] = Selectivity index, ratio of CC50 for human HeLa cells to EC50 for human poliovirus 3 infected in human HeLa cells; format: toxicity, cell-based; settings: read-out: Ratio CC50/EC50
# Summary of the method: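 SI = CC50/EC50 in HeLa cells. CC50 = 50% cell death by MTT. EC50 = 50% inhibition of PV3 CPE by MTT after 2 d at 37 °C, survival scaled to uninfected (100%) and virus-only (0%) wells. At least three independent experiments.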
# [8] = Cytotoxicity against human HeLa Rh cells assessed as decrease in cell viability after 3 days by MTT assay; format: cell-based
Structure (SMILES),EC50 (rhinovirus B14) [nM],EC50 (rhinovirus A21) [nM],CC50 at 72 h [1] [µM],EC50 [2] [nM],selectivity ratio [3],selectivity ratio [4],selectivity ratio [5],EC50 (Poliovirus 3) [nM],CC50 at 48 h [6] [µM],selectivity ratio [7],CC50 at 72 h [8] [µM]
CCOC(=O)c1cc2ccc(Oc3ccnc(C(=O)NC)c3)cc2s1,24600 to 58400,1200 to 1300,> 100,19,> 1.7,> 77,> 5300,64300,> 100,> 1.6,
CCOC(=O)c1ccc2ccc(Oc3ccnc(C(=O)NC)c3)cc2c1,2100,270,20.8,48,9.9,77,430,9.5,13.2,1400,
CNC(=O)c1cc(Oc2ccc3cc(C(=O)OC(C)C)n(C)c3c2)ccn1,820,64,10.3,7.1,13,160,1500,9100,46.1,5.1,
CNC(=O)c1cc(Oc2ccc3ccc(C(=O)OC(C)C)cc3c2)ccn1,1800,480,13.8,19,7.7,29,730,10,8.7,870,
CCOC(=O)c1sc2cc(Oc3ccnc(C(=O)NC)c3)ccc2c1C,1700,290,50.9,340,30,180,150,93,> 100,> 1100,
CNC(=O)c1cc(Oc2ccc3cc(C(=O)OC(C)C)sc3c2)ccn1,1700,1500,45.7,13,27,31,3500,6400,45,7,
CCOC(=O)c1sc2cc(Oc3ccnc(C(=O)NC)c3)ccc2c1CC,13500,210,35.2,1300,2.6,170,27,> 16700,16.7,,
CNC(=O)c1cc(Oc2ccc3c(C)c(C(=O)OCC(C)C)sc3c2)ccn1,10100,1500,36.6,380,3.6,24,96,2000,28.2,14,
CNC(=O)c1cc(Oc2ccc3c(C)c(C(=O)OC)sc3c2)ccn1,2000,250,10.8,1600,5.4,43,6.8,87,15.7,180,
CNC(=O)c1cc(Oc2ccc3c(C)c(C(=O)OC(C)C)n(C)c3c2)ccn1,1900,130,11.2,60,5.9,86,190,71,8.5,120,
CCOC(=O)c1sc2cc(Oc3ccnc(C(=O)NC)c3)ccc2c1C#N,82500,20700,> 100,540,> 1.2,> 4.8,> 190,55400,> 100,> 1.8,
CCOC(=O)c1sc2cc(Oc3cccc(C(=O)NC)c3)ccc2c1C,3400,85,5.1,150,1.5,60,34,380,7.7,20,
CCOC(=O)c1ccc2ccc(Oc3ccnc(C(=O)NC)c3)cc2n1,56600,44300,> 100,1300,> 1.8,> 2.3,> 77,1900,> 100,> 53,
CCOC(=O)c1ccc2cc(Oc3ccnc(C(=O)NC)c3)ccc2c1,2100,91,35.3,3.5,17,390,10000,410,34.1,83,
CCCOC(=O)c1sc2cc(Oc3ccnc(C(=O)NC)c3)ccc2c1C,2900,330,37.4,64,13,110,580,710,57.1,80,
CCOc1noc2cc(OCCC3CCN(c4ccc(C)nn4)CC3)ccc12 [VAPENDAVIR],,,,,,,,,,,721
CNC(=O)c1cc(Oc2ccc3ccc(C(=O)OC)cc3c2)ccn1,11000,2000,53.5,1600,4.9,27,33,44,33.8,770,
CCOC(=O)c1cc2ccc(Oc3ccnc(C(=O)NC)c3)c(Cl)c2s1,12400,7700,> 100,200,> 8.1,> 13,> 500,58700,> 100,> 1.7,
